This excerpt belongs to a sample that is enriched for hits.
T cruzi repl = inhibitors of intracellular T. cruzi growth, primary screen, luminescence, NIH3T3 host cells; T. cruzi beta-gal in NIH3T3, 90 h; inhibition, % (no concentration beside the values); 1.4% of 300,000 active; AID 1885, 2009;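 active = mean inhibition across valid replicates above about 55%, limit read from the data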;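 note: signal also drops with host cell toxicity which is not excluded here; higher percent means less beta-gal luminescence so fewer parasites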
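System – NIH/3T3 host cells with β-galactosidase reporter T. cruzi · Doses – single 50 nL compound addition per well in DMSO · Reagent – 5000 T. cruzi trypomastigotes/well · Medium – Low-serum DMEM with 2% FBS · Timing – ≥90 h infection period, 3 h prior cell attachment · Evaluation – parasite load inhibition, % · Technique – GalScreen luminescence, 60 min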
HSF-1 act = HSF-1 activators, primary screen, NIH3T3-HGL cells, MG132 stress, luminescence, single point; NIH3T3-HGL HSF-1 luciferase reporter, 8 h; 100% = twice DMSO control signal; activation, % at 9 µM; 1.7% of 300,000 active;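 active = mean replicate activation of at least 50% with a set share of replicates each reaching 50%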
L major viab = Leishmania major promastigote growth inhibition, primary screen | Leishmania major promastigotes, resazurin fluorescence viability | inhibition, % at 10 µM | 9% of 200,000 active | AID 1063, 2008; in the data active = inhibition above about 50%;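 note: promastigotes grown with compound for 44 hours at 28 °C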
HSF1 inhib = HSF1 inhibitors in luciferase reporter cells, primary screen, cell-based, NIH3T3, luminescence; NIH3T3-HGL HSE-luciferase, MG132-induced, luminescence 8 h; active compounds read low; 0.77% of 300,000 active; activity change, negative = inhibition, % at 7.5 µM (by protocol);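 active = more than half of replicate wells show activity change below -50%, luminescence cut by over half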;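 note: luciferase reports HSF-1 transcriptional activity via heat shock element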
Hsp70 activator = Hsp70 transcriptional activators, primary screen, cell-based, HeLa, Hsp70 promoter luciferase, luminescence, 10 µM; activation, % at 10 µM; HeLa Hsp70 promoter luciferase reporter; scaled: vehicle 0, proteasome-inhibitor control 100%; 0.04% of 200,000 active;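 active = activation above the mean across all tested compounds plus 3 SD, cutoff set per campaign, cut at about 5.5% in these data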
A number is an active result; . = inactive; / = not tested or not shown.

SMILES	T cruzi repl	HSF-1 act	L major viab	HSF1 inhib	Hsp70 activator
O=C1CC(C(=O)N(CC2CCCO2)C(C(=O)NC2CCCCC2)c2ccncc2)CS1 (stereo not given)	.	.	.	.	.
CCCCn1c(N)c(N(CCOC)C(=O)c2ccc(S(=O)(=O)N3CCCCC3)cc2)c(=O)[nH]c1=O	.	.	/	.	/
O=C1c2cccc3cccc(c23)C(=O)N1CCCn1ccnc1	.	.	/	.	/
Cc1nnc(NC(=O)C2CSC3(C)CCC(=O)N23)s1 (stereo not given)	.	.	/	.	/
Cc1ccc(C)c(OCCCN2CCCC2)c1	.	.	98	.	.
O=C(CCl)N1CCCC1c1ccc2c(c1)OCCO2 (stereo not given)	.	.	/	-63	/
O=S(=O)(CC(CN1CCCC1)N1CCCC1)c1ccc2ccccc2c1 (stereo not given)	.	.	100	.	.
Cc1nn(-c2nc3ccccc3[nH]2)c(=O)c2ccccc12	.	.	.	-81	.
COc1ccc(C(CCN2CCCC2)c2c(OC)cc(OC)c3c(-c4ccccc4)cc(=O)oc23)cc1 (stereo not given)	.	.	/	.	/
O=C(c1ccccc1)c1ccc2nc(-c3ccc(NC(=O)c4ccccc4Br)cc3)[nH]c2c1	60	.	97	.	.
COc1ccc(C2C(CC(=O)O)=C(Nc3ccccc3)C(=O)N2c2ccccc2)cc1 (stereo not given)	.	64.1	.	.	.
CCOc1ccc(CCNC(=O)c2nn(C)c3c2CS(=O)(=O)c2ccccc2-3)cc1	.	.	/	-53	/
Cc1cnc(C(=O)Nc2ccc(C)c(S(=O)(=O)N(C)C)c2)cn1	.	.	.	.	.
Cc1cc(C)n2ncc(C(=O)NCc3ccccc3)c2n1	.	.	55	.	.
Cn1cc2cc(NC(N)=S)ccc2n1	.	.	.	.	.
CCCCNC(=O)CNC(=S)N(Cc1ccccc1)Cc1cccs1	.	.	.	-71	.
Cc1ccc(NC(=O)c2ccc3nsnc3c2)c(Cl)c1	.	.	/	.	/
Cc1cc(C(=O)c2ccccc2)c(NC(=O)CCl)s1	.	.	99.7	.	.
COc1ccc(C)cc1S(=O)(=O)Nc1cc(Cl)ccc1Cl	.	.	.	.	.
CN(Cc1cccc(Cl)c1)C(=O)C1CCN(C(=O)Nc2ccccc2)CC1	.	.	/	.	/
Fc1ccc(N2CCN(C3=Nc4cccc5cccc3c45)CC2)cc1	64.0	.	98.0	.	.
Cc1ccsc1C1C(C#N)=C(N)N(N(C)C)C2=C1C(=O)CC(C)(C)C2 (stereo not given)	.	.	.	.	.
CCOC(=O)c1ccc(Nc2ncnc3nc[nH]c23)cc1	.	.	.	-75	.
CN(C)CCCN(C(=O)c1ccco1)c1nc2c(F)cc(F)cc2s1	57.1	.	.	.	.
Cc1ccc(S(=O)(=O)N(C)C)cc1NC(=S)NNC(=O)C(N)=O	.	.	.	.	.
SMILES	T cruzi repl	HSF-1 act	L major viab	HSF1 inhib	Hsp70 activator
CCC(C)(C)NC(=S)Nc1ccc(-c2nc3ccc(C)cc3s2)cc1	.	.	74.7	.	.
O=C(Nc1cccnc1)c1cccc(NC(=O)c2ccco2)c1	.	.	80	.	.
S=C(NCc1ccccc1)N1CCn2cccc2C1c1ccncc1 (stereo not given)	.	.	.	.	.
O=C(NCc1cccnc1)c1ccc(NS(=O)(=O)c2ccc(F)cc2)cc1	.	.	/	.	/
CCOc1ccc(Oc2c(C)oc3cc(O)ccc3c2=O)cc1	.	.	.	.	.
COc1cnc(-c2ccccn2)nc1NC(C)C	77	.	100	.	.
CCOc1cc(/C=C2\SC(=Nc3ccccc3)N(c3ccccc3)C2=O)ccc1OCC(=O)O	.	.	.	.	.

Screening data deposited in PubChem BioAssay by several laboratories.
